By inhibition is commonly meant the change of the read-out against control, counted positive when it falls.

For five compounds, inhibition results are on record in ChEMBL document CHEMBL2424622, “Development of amino-pyrimidine inhibitors of c-Jun N-terminal kinase (JNK): kinase profiling guided optimization of a 1,2,3-benzotriazole lead” (Bioorg Med Chem Lett, 2013).

Assay [1] deals with T1, Cyclin-dependent kinase 11A (Homo sapiens) (UniProt Q9UQ88).
T1 sequence (whole entry): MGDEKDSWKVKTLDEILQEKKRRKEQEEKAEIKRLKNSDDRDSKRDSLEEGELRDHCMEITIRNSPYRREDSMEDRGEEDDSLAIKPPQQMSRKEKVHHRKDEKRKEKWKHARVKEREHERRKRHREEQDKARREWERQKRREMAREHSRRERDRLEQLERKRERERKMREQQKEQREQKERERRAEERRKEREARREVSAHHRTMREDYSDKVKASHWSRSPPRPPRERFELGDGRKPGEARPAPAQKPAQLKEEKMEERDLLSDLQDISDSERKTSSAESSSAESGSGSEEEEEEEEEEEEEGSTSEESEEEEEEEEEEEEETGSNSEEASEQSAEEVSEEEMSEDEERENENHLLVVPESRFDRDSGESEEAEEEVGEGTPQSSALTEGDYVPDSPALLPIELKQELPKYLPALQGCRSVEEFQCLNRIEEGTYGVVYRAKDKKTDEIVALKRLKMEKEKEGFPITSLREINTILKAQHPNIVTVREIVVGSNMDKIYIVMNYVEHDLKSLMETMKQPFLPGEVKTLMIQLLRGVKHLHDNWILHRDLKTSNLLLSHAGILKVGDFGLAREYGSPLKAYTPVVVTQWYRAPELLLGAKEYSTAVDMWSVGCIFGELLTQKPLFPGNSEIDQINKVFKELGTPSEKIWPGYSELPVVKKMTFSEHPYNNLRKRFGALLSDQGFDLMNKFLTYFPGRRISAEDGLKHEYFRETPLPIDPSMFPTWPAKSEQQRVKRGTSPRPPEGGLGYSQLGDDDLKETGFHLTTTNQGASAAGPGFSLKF
The assay is described as follows: Competitive binding affinity to CDC2L2 (unknown origin) at 10 uM in presence of ATP relative to control. The essentials: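 In vitro ATP-site competition binding format, run as one member of a diverse 128-kinase profiling panel. Each compound was tested at a single concentration across the whole panel.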

For assay [2], the target named is T2, Serine/threonine-protein kinase 3 (Homo sapiens) (UniProt Q13188).
T2 sequence (whole entry): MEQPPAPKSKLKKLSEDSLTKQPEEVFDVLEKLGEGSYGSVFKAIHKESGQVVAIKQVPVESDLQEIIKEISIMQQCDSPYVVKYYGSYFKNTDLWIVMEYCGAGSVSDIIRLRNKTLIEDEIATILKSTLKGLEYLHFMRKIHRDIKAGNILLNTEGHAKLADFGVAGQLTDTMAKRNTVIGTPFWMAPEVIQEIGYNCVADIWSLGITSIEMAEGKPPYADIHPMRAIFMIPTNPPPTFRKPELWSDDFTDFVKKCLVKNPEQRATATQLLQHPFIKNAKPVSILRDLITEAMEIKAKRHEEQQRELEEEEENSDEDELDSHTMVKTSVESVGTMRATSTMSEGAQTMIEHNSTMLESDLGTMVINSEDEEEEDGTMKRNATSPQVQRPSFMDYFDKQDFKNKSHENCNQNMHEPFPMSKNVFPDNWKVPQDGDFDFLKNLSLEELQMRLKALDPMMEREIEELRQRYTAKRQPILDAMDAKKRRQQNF
The assay is described as follows: Competitive binding affinity to MST2 (unknown origin) at 10 uM in presence of ATP relative to control.

Assay [3] has as its target Activin receptor type-2A (Homo sapiens) (UniProt P27037). As to the kind of experiment: Competitive binding affinity to ACVR2A (unknown origin) at 10 uM in presence of ATP relative to control.
For assay [4], the target named is Dual specificity testis-specific protein kinase 1 (Homo sapiens) (UniProt Q15569). The assay is described as follows: Competitive binding affinity to TESK1 (unknown origin) at 10 uM in presence of ATP relative to control.
For assay [5], the target named is SRSF protein kinase 2 (Homo sapiens) (UniProt P78362). The assay is described as follows: Competitive binding affinity to SRPK2 (unknown origin) at 10 uM in presence of ATP relative to control.
The target of assay [6] is T3, Serine/threonine-protein kinase BRSK1 (Homo sapiens) (UniProt Q8TDC3).
T3 sequence (whole entry): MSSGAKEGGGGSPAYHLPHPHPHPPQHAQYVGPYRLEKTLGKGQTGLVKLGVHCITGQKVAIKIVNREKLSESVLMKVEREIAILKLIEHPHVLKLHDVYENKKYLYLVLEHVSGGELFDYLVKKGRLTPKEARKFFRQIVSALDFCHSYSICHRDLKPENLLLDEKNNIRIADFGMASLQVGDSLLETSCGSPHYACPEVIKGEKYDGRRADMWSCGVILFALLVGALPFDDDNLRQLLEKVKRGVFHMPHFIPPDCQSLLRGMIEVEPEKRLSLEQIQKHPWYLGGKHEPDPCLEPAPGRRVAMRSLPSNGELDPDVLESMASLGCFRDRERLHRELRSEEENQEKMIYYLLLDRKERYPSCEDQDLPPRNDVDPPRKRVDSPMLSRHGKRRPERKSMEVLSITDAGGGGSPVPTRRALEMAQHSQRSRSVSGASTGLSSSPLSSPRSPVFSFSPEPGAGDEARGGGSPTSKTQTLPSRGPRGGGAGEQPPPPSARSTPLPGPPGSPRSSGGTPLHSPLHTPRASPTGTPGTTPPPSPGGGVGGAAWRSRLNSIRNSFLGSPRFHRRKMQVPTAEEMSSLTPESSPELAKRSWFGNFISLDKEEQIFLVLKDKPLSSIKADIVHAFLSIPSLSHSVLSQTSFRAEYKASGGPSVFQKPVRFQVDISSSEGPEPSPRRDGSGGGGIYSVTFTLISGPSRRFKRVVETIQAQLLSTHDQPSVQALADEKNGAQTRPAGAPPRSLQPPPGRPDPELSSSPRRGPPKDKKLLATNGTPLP
As to the kind of experiment: Competitive binding affinity to BRSK1 (unknown origin) at 10 uM in presence of ATP relative to control.

In assay [7] the target is T4, TGF-beta receptor type-1 (Homo sapiens) (UniProt P36897).
T4 sequence (whole entry): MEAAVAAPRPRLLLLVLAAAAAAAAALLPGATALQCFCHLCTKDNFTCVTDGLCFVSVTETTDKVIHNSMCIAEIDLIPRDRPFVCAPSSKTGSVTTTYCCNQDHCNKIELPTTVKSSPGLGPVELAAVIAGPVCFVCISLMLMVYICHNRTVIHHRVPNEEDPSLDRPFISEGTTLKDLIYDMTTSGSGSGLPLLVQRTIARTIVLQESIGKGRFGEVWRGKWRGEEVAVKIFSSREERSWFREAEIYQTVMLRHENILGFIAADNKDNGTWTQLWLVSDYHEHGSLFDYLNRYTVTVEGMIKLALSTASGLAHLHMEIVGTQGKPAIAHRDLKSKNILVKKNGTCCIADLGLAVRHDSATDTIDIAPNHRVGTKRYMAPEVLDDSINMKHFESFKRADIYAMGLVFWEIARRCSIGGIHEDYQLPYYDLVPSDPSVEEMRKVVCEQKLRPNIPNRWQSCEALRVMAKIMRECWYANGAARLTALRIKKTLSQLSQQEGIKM
The assay is described as follows: Competitive binding affinity to TGFBR1 (unknown origin) at 10 uM in presence of ATP relative to control.

Sequence of Activin receptor type-2A (Homo sapiens) (P27037 whole entry): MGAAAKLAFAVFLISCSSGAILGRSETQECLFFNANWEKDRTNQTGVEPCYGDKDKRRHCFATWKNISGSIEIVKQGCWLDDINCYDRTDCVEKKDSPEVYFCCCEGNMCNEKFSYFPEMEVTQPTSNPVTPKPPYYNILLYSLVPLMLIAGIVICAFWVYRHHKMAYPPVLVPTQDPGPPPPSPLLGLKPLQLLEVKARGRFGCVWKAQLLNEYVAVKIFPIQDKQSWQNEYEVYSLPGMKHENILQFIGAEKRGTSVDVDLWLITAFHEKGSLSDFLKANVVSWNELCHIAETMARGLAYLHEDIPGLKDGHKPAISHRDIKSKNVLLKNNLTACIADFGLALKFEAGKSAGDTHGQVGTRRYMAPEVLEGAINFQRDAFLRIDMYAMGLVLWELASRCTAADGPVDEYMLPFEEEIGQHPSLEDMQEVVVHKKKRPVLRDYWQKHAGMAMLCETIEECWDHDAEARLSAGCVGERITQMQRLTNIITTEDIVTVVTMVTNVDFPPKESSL
Sequence of Dual specificity testis-specific protein kinase 1 (Homo sapiens) (Q15569 whole entry, looked up): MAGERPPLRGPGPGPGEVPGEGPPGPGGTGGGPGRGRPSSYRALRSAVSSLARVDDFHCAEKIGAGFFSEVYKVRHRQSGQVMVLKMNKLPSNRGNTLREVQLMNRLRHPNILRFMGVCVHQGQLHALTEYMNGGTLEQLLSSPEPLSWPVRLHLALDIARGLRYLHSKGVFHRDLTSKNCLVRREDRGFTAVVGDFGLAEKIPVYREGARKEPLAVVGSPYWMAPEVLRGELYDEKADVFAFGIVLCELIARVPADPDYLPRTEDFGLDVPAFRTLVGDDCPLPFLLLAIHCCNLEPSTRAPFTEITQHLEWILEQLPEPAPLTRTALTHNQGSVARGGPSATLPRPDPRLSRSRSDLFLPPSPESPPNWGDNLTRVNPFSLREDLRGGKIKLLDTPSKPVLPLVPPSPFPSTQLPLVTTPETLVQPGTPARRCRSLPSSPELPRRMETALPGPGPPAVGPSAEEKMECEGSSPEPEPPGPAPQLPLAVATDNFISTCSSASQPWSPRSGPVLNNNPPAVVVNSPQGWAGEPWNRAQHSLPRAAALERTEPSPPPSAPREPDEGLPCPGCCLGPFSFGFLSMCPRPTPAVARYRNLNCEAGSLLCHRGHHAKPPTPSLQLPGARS
Sequence of SRSF protein kinase 2 (Homo sapiens) (P78362 whole entry, looked up): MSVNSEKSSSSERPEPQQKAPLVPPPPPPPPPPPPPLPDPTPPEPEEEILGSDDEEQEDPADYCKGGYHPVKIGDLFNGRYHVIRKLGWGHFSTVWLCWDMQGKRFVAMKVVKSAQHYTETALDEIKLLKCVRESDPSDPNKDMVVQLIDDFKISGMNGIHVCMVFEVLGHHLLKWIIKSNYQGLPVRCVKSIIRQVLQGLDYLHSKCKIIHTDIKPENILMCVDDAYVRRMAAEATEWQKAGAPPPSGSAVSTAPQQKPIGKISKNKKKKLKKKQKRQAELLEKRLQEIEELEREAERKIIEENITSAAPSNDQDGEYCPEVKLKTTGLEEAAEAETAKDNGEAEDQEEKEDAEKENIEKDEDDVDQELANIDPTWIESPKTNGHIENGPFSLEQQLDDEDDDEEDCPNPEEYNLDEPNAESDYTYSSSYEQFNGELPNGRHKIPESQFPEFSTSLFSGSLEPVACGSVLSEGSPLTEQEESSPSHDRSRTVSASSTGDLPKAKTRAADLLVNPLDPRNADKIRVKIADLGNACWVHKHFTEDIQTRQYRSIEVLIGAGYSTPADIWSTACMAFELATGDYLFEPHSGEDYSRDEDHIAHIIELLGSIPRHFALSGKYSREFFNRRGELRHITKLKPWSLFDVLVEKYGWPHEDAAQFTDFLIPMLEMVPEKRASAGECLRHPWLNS

For the compound `CS(=O)(=O)CCCOc1cccc2c1ccn2-c1ccnc(N[C@H]2CC[C@H](C(=O)N3CCC(O)CC3)CC2)n1`, in assay [1], the inhibition is over 85%.

On to `O[C@H]1CC[C@H](Nc2nccc(-n3ccc4ccccc43)n2)CC1`, for which the inhibition in assay [2] was under 50%; in assay [1], 95%; in assay [3], under 50%; in assay [4] it was 82%; in assay [5] it was under 50%; in assay [6], under 50%. Further, in assay [7], the inhibition is under 50%.

As for `O[C@H]1CC[C@H](Nc2nccc(-n3ncc4ccccc43)n2)CC1`, the inhibition in assay [2] is 81%; in assay [1] it was 97%; in assay [3] it was under 50%; in assay [4] it was 82%; in assay [5], under 50%; in assay [6], under 50%. Also, in assay [7], the inhibition was under 50%.

On to `O[C@H]1CC[C@H](Nc2nccc(-c3n[nH]c4ccccc34)n2)CC1`, for which the inhibition in assay [3] was under 50%; in assay [4] it was 98%; in assay [7], under 50%.

Consider `O[C@H]1CC[C@H](Nc2nccc(-n3nnc4ccccc43)n2)CC1`, for which the inhibition in assay [2] is 95%; in assay [1] it was 100%; in assay [3], under 50%; in assay [4], under 50%; in assay [5], under 50%; in assay [6] it was under 50%. Further, the inhibition in assay [7] is under 50%.
